From ChEMBL document CHEMBL3259621, “Novel merosesquiterpene exerts a potent antitumor activity against breast cancer cells in vitro and in vivo” (Eur J Med Chem, 2014)
Calls of active or inactive are those of the source. The rule behind the calls is not given here.

What was measured:
MCF7 [1] = test: Cell cycle arrest in human MCF7 cells assessed as accumulation at G2-M phase at 2 uM after 24 hrs by propidium iodide/RNAse staining-based FACS analysis (reference value: 8.20 %); assay type: functional
MCF7 [2] = test: Cell cycle arrest in human MCF7 cells assessed as accumulation at G0-G1 phase after 24 hrs by propidium iodide/RNAse staining-based FACS analysis; assay type: functional
MCF7 [3] = test: Cell cycle arrest in human MCF7 cells assessed as accumulation at […] phase at 1 uM after 48 hrs by propidium iodide/RNAse staining-based FACS analysis (reference value: 8.02 %); assay type: functional
MCF7 [4] = test: Induction of apoptosis in human MCF7 cells assessed as early apoptotic cells at 3 uM after 48 hrs by annexin V staining-based flow cytometry (reference value: 0.205 %); assay type: functional
MCF7 [5] = test: Induction of apoptosis in human MCF7 cells assessed as late apoptotic cells at 1 uM after 48 hrs by annexin V staining-based flow cytometry (reference value: 3.24 %); assay type: functional
MCF7 [6] = test: Induction of apoptosis in human MCF7 cells assessed as apoptotic cells at 1 uM after 48 hrs by annexin V staining-based flow cytometry (reference value: 3.44 %); assay type: functional
MCF7 [7] = test: Induction of apoptosis in human MCF7 cells assessed as apoptotic cells at 2 uM after 48 hrs by annexin V staining-based flow cytometry (reference value: 3.44 %); assay type: functional
MCF7 [8] = test: Induction of apoptosis in human MCF7 cells assessed as reduction in cyclin B1 protein expression at 2 uM by Western blotting analysis; assay type: functional, cell-based
How it was run: (§1)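 MCF-7 seeded at 5 × 10⁴/cm² and exposed at 24 h to 2 µM compound for 0, 4, 8, 16 and 24 h. Lysates separated on 12% SDS gels, transferred to nitrocellulose, blocked in 5% milk. Primary antibodies applied overnight at 4 °C, then secondary 1 h at room temperature. Detection by ECL chemiluminescence with β-actin as loading reference.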

MCF7 [9] = test: Induction of apoptosis in human MCF7 cells assessed as reduction in cyclin B1 protein expression at 2 uM after 16 hrs by Western blotting analysis; assay type: functional; set-up: scale not given: the % may be the effect or the level left; how it was run: as §1
MCF7 [10] = test: Induction of apoptosis in human MCF7 cells assessed as reduction in cyclin D1 protein expression at 2 uM after 4 hrs by Western blotting analysis relative to control; assay type: functional; set-up: scale not given: the % may be the effect or the level left; how it was run: as §1
MCF7 [11] = test: Induction of apoptosis in human MCF7 cells assessed as reduction in phosphorylated pRb expression at 2 uM after 16 hrs by Western blotting analysis relative to control; assay type: functional; set-up: scale not given: the % may be the effect or the level left
How it was run: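 MCF-7 seeded at 5 × 10⁴ cells/cm², exposed after 24 h to 2 µM for 0, 4, 8, 16 and 24 h. Lysed in SDS sample buffer, run on 12% acrylamide gels, transferred to nitrocellulose and blocked with 5% milk. Primary antibodies overnight at 4 °C (total or phospho-pRb, β-actin), secondary 1 h at room temperature, ECL chemiluminescence detection.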

MCF7 [12] = test: Induction of apoptosis in human MCF7 cells assessed as increase in p27 expression at 2 uM after 4 to 24 hrs by Western blotting analysis relative to control; assay type: functional, cell-based; how it was run: as §1
MCF7 [13] = test: Induction of apoptosis in human MCF7 cells assessed as increase in total p53 expression level at 2 uM after 4 to 24 hrs by Western blotting analysis relative to control; assay type: functional, cell-based; how it was run: as §1
MCF7 [14] = test: Induction of apoptosis in human MCF7 cells assessed as increase in PARP cleavage at 2 uM after 4 to 24 hrs by Western blotting analysis relative to control; assay type: functional, cell-based; how it was run: as §1
MCF7 [15] = test: Induction of apoptosis in human MCF7 cells assessed as increase in E-cadherin expression at 1 to 2 uM after 48 hrs by FACS analysis; assay type: functional, cell-based
How it was run: (§2)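 MCF-7 seeded at 5 × 10⁴/cm² and treated at 24 h with 1 or 2 µM compound for 48 h. Labelled with fluorochrome-conjugated anti-E-cadherin or anti-β-catenin antibody for 30 min at 4 °C in the dark, washed in PBS. Mean fluorescence intensity measured by FACScan flow cytometry.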

MCF7 [16] = test: Induction of apoptosis in human MCF7 cells assessed as increase in beta-cadenin expression at 1 to 2 uM after 48 hrs by FACS analysis; assay type: functional, cell-based; how it was run: as §2
Mus musculus = test: Toxicity in C57BL/6 mouse allografted with mouse E0771 cells assessed as hair loss at 5 to 15 mg/kg, po; assay type: organism-based; set-up: dose 5-15 mg/kg, route oral; conditions: in vivo
How it was run: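 C57BL/6 mice (10 per group) injected subcutaneously in the right side with 1 × 10⁶ E0771 cells. At day 9, with tumours at 75 mm³, mice were randomised to oral vehicle (1% methylcellulose) or 5, 10 or 15 mg/kg on six occasions. Animals were monitored to day 42 for survival and for signs of toxicity such as hair loss or diarrhoea.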

[17] = Cytotoxicity against mouse E0771 cells after 3 days by SRB assay; assay type: functional, cell-based; conditions: E0771, 72 h
How it was run: (§3)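 Cells seeded at 5 × 10³ cells/cm² in quadruplicate and, after 24 h, treated with increasing concentrations for 3 days. Compounds diluted from DMSO stock, final DMSO <0.1% v/v. Cells were fixed with cold 10% TCA, stained with 0.4% sulforhodamine B in 1% acetic acid, and dye solubilised in 10 mM Tris-base pH 10.5. OD read at 492 nm. IC50 obtained by linear interpolation on a semi-log dose-response curve.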

T84 = test: Cytotoxicity against human T84 cells after 3 days by SRB assay; assay type: functional, cell-based; conditions: T84, 72 h
How it was run: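 Cells seeded in quadruplicate at 5 × 10³ cells/cm². Compound added at 24 h over increasing concentrations for 3 days. Cells fixed with cold 10% TCA, stained with 0.4% sulforhodamine B in 1% acetic acid, dye solubilized in 10 mM Tris pH 10.5, OD read at 492 nm. IC50 taken by linear interpolation of the semi-log dose-response curve. DMSO below 0.1% final.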

T47D = test: Cytotoxicity against human T47D cells after 3 days by SRB assay; assay type: functional, cell-based; conditions: 72 h; how it was run: as §3
[18] = Cytotoxicity against human MCF10A cells after 3 days by SRB assay; assay type: cell-based; conditions: MCF-10A, 72 h; how it was run: as §3
[19] = Therapeutic index, ratio of IC50 for human MCF10A cells to IC50 for human MDA-MB-231 cells; assay type: cell-based, MCF-10A; conditions: MCF10A cells versus MDA-MB-231 cells, read-out: Ratio IC50
[20] = Therapeutic index, ratio of IC50 for human MCF10A cells to IC50 for human T47D cells; assay type: cell-based, MCF-10A; conditions: MCF10A cells versus T47D cells, read-out: Ratio IC50
[21] = Therapeutic index, ratio of IC50 for human MCF10A cells to IC50 for mouse E0771 cells; assay type: cell-based, MCF-10A; conditions: MCF10A cells versus E0771 cells, read-out: Ratio IC50
[22] = Therapeutic index, ratio of IC50 for human CCD-18Co cells to IC50 for human RKO cells; assay type: cell-based; conditions: CCD-18Co cells versus RKO cells, read-out: Ratio IC50
MCF7 [23] = test: Cytotoxicity against human MCF7 cells assessed as reduction in cell viability at 2 uM after 3 days by SRB assay relative to control; assay type: functional
How it was run: (§4)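 MCF-7 seeded at high density (5 × 10⁴/cm²) and treated at 24 h with compound for 3 days, with or without 20 mM NAC. Viable cells quantified by sulforhodamine B staining, OD 492 nm. Viability reduction expressed versus untreated controls.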

MCF7 [24] = test: Cytotoxicity against human MCF7 cells at 1 to 3 uM after 3 days by SRB assay in presence of NAC; assay type: functional, cell-based; how it was run: as §4

C=C1CC[C@@H]2[C@](C)(CCC[C@]2(C)C(=O)OC)[C@H]1Cc1c(C)ccc2c1C(=O)C=CC2=O
Activity (MCF7 [1]): 19.25% | Activity (MCF7 [2]): Dose-dependent effect | Activity (MCF7 [3]): 15.56% | Activity (MCF7 [4]): 19.5% | Activity (MCF7 [5]): 9.63% | Activity (MCF7 [6]): 11.07% | Activity (MCF7 [7]): 29.13% | Activity (MCF7 [8]): Active | Activity (MCF7 [9]): 6% | Activity (MCF7 [10]): 80% | Activity (MCF7 [11]): 90% | Activity (MCF7 [12]): Active | Activity (MCF7 [13]): Active | Activity (MCF7 [14]): Active | Activity (MCF7 [15]): Active | Activity (MCF7 [16]): Active | Activity (Mus musculus): Non-toxic | IC50 [17]: 390 nM | IC50 (T84): 560 nM | IC50 (T47D): 630 nM | IC50 [18]: 3150 nM | selectivity ratio [19]: 6.85 | selectivity ratio [20]: 5 | selectivity ratio [21]: 8.08 | selectivity ratio [22]: 0.56 | viability (MCF7 [23]): 46.09% | Activity (MCF7 [24]): inactive
